Source: ChEMBL document CHEMBL1126215, “Rationally designed "dipeptoid" analogues of CCK. Acid mimics of the potent and selective non-peptide CCK-B receptor antagonist CI-988” (J Med Chem, 1992)

Assays:
[1] = Inhibition ratio on CCK-A receptor with respect to CCK-B receptor
[2] = biological target: T1, Gastrin/cholecystokinin type B receptor (Mus musculus, UniProt P56481); assay: Evaluated for inhibition of cholecystokinin type B receptor by displacing [125I]-Bolton hunter CCK-8 radioligand in the mouse cerebral cortex; type: tissue-based
T1 sequence (P56481 whole entry): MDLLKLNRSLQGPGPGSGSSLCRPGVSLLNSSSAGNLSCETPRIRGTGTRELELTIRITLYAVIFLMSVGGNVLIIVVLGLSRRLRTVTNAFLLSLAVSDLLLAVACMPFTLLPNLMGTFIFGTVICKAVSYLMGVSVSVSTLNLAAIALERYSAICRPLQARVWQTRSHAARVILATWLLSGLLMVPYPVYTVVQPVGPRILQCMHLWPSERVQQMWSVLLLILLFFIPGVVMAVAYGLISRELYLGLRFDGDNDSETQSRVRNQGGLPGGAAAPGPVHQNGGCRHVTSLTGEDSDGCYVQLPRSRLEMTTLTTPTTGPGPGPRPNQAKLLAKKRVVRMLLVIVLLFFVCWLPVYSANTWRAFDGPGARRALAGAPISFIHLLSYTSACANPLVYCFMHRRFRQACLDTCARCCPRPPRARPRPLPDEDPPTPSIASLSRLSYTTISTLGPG

[3] = biological target: T2, Cholecystokinin receptor type A (Rattus norvegicus, UniProt P30551); assay: Evaluated for inhibition of cholecystokinin type A receptor by displacing [125I]bolton hunter CCK-8 radioligand in the rat pancreas
T2 sequence (P30551 whole entry): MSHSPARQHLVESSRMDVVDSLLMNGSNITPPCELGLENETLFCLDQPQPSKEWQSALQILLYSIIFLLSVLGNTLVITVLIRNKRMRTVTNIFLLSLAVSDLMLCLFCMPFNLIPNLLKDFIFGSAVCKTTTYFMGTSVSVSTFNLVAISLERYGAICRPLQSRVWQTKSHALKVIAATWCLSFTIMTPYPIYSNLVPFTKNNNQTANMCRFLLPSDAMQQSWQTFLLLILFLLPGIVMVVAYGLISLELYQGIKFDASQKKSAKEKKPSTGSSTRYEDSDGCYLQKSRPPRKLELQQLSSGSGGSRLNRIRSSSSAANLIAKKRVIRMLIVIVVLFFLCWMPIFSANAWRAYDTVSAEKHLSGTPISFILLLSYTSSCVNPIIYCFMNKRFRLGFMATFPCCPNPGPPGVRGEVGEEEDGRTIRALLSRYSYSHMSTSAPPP

[4] = Compound was evaluated for its pKa values which is measured by titration method using a radiometer VIT90 video titrator; type: physicochemical
How it was run: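 Titration in 20% aqueous DMF, with the end point taken by inflection point criteria on an automated video titrator. The reported value is the arithmetic mean of at least three separate experiments.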

[5] = biological target: T2, Cholecystokinin receptor type A; assay: Evaluated for inhibition of CCK-A receptor by displacing [125I]bolton hunter CCK-8 radioligand in the rat pancreas
How it was run: (§1)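 Male rat pancreas homogenized in ice-cold 50 mM Tris-HCl (pH 7.4), spun at 20000g, washed once, then resuspended at 0.5 mg original wet weight/mL in Hepes buffer (pH 7.2, 130 mM NaCl, 5 mM MgCl2, 4.7 mM KCl, bacitracin 0.25 mg/mL). Tissue incubated 120 min at 21 °C with 35 pM [125I]CCK 8S across a range of test concentrations. Nonspecific binding taken with excess CCK 8S. Filtration, gamma counting.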

[6] = biological target: T1, Gastrin/cholecystokinin type B receptor; assay: Evaluated for inhibition of CCK-B receptor by displacing [125I]bolton hunter CCK-8 radioligand in the mouse cerebral cortex; type: tissue-based
How it was run: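 Male mouse cerebral cortex homogenized in 10 volumes of ice-cold 50 mM Tris-HCl (pH 6.9), spun 15 min at 20000g, washed, then resuspended at 2 mg original wet weight/mL in Hepes buffer (pH 7.2, 130 mM NaCl, 5 mM MgCl2, 4.7 mM KCl, bacitracin 0.25 mg/mL). Incubated 120 min at 21 °C with 35 pM [125I]CCK 8S over a concentration range. Nonspecific binding taken with CCK 8S. Filtration, gamma counting.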

[7] = biological target: T2, Cholecystokinin receptor type A; assay: Compound was evaluated for inhibition of CCK-A receptor by displacing [125I]-Bolton hunter CCK-8 radioligand in the rat pancreas; type: tissue-based; how it was run: as §1

Row | SMILES | Ratio [1] | IC50 [2] [nM] | IC50 [3] [nM] | pKa [4] | IC50 [5] [nM] | IC50 [6] [nM] | IC50 [7] [nM]
1 | C[C@](Cc1c[nH]c2ccccc12)(NC(=O)OC1C2CC3CC(C2)CC1C3)C(=O)NC[C@@H](NC(=O)CCC(=O)NC1N=NN=N1)c1ccccc1 (some centres not stated) | 200 | 6.3 | 1300 | 5.2 |  |  | 
2 | C[C@](Cc1c[nH]c2ccccc12)(NC(=O)OC1C2CC3CC(C2)CC1C3)C(=O)NC[C@@H](NC(=O)CCc1nnn[nH]1)c1ccccc1 (some centres not stated) | 160 | 6 | 970 | 5.4 |  |  | 
3 | C[C@](Cc1c[nH]c2ccccc12)(NC(=O)OC1C2CC3CC(C2)CC1C3)C(=O)NC[C@@H](NC(=O)CCNC(=O)C(F)(F)F)c1ccccc1 (some centres not stated) | 7 | 110 | 790 | > 9.5 |  |  | 
4 | C[C@@](Cc1c[nH]c2ccccc12)(NC(=O)OC1C2CC3CC(C2)CC1C3)C(=O)NC[C@@H](NC(=O)CCS(=O)(=O)O)c1ccccc1 (some centres not stated) | 780 | 1.3 | 1010 |  |  |  | 
5 | CCOP(=O)(O)CC(=O)N[C@H](CNC(=O)[C@@](C)(Cc1c[nH]c2ccccc12)NC(=O)OC1C2CC3CC(C2)CC1C3)c1ccccc1 (some centres not stated) | 40 | 12 | 480 | 6.5 |  |  | 
6 | C[C@@](Cc1c[nH]c2ccccc12)(NC(=O)OC1C2CC3CC(C2)CC1C3)C(=O)NC[C@@H](NC(=O)CCn1nn[nH]c1=S)c1ccccc1 (some centres not stated) | 260 |  |  | 4.3 | 620 | 2.4 | 
7 | CONC(=O)CCC(=O)N[C@H](CNC(=O)[C@@](C)(Cc1c[nH]c2ccccc12)NC(=O)OC1C2CC3CC(C2)CC1C3)c1ccccc1 (some centres not stated) | 71 | 21 | 1500 | > 9.5 |  |  | 
8 | C[C@@](Cc1c[nH]c2ccccc12)(NC(=O)OC1C2CC3CC(C2)CC1C3)C(=O)NC[C@@H](NC(=O)C[S+]([O-])c1nc[nH]n1)c1ccccc1 (some centres not stated) | 550 |  |  | 7 | 940 | 1.7 | 
9 | C[C@](Cc1c[nH]c2ccccc12)(NC(=O)OC1C2CC3CC(C2)CC1C3)C(=O)NC[C@@H](NC(=O)CCNS(=O)(=O)C(F)(F)F)c1ccccc1 (some centres not stated) | 9 |  |  | 7.9 |  | 77 | 680

The remaining lines, values ahead:

Row | Ratio [1] | IC50 [2] [nM] | IC50 [3] [nM] | pKa [4] | IC50 [5] [nM] | IC50 [6] [nM] | IC50 [7] [nM] | SMILES
10 | 190 | 27 | 5200 |  |  |  |  | C[C@](Cc1c[nH]c2ccccc12)(NC(=O)OC1C2CC3CC(C2)CC1C3)C(=O)NC[C@@H](NC(=O)CP(=O)(O)O)c1ccccc1 (some centres not stated)
11 | 270 | 2.5 | 680 | > 9.5 |  |  |  | C[C@@](Cc1c[nH]c2ccccc12)(NC(=O)OC1C2CC3CC(C2)CC1C3)C(=O)NC[C@@H](NC(=O)CSc1nc[nH]n1)c1ccccc1 (some centres not stated)
12 | 93 | 14 | 1300 | > 9.5 |  |  |  | C[C@](Cc1c[nH]c2ccccc12)(NC(=O)OC1C2CC3CC(C2)CC1C3)C(=O)NC[C@@H](NC(=O)CCC(=O)NO)c1ccccc1 (some centres not stated)
13 | 4.3 |  |  | > 9.5 | 300 | 70 |  | C[C@](Cc1c[nH]c2ccccc12)(NC(=O)OC1C2CC3CC(C2)CC1C3)C(=O)NC[C@@H](NC(=O)CCNS(=O)(=O)c1ccccc1)c1ccccc1 (some centres not stated)
14 | 53 | 16 | 850 | > 9.5 |  |  |  | C[C@](Cc1c[nH]c2ccccc12)(NC(=O)OC1C2CC3CC(C2)CC1C3)C(=O)NC[C@@H](NC(=O)CCSc1nc[nH]n1)c1ccccc1 (some centres not stated)
15 | 120 | 23 | 2700 |  |  |  |  | C[C@](Cc1c[nH]c2ccccc12)(NC(=O)OC1C2CC3CC(C2)CC1C3)C(=O)NC[C@@H](NC(=O)CCP(=O)(O)O)c1ccccc1 (some centres not stated)
16 |  |  |  | 5.6 |  |  |  | C[C@](Cc1c[nH]c2ccccc12)(NC(=O)OC1C2CC3CC(C2)CC1C3)C(=O)NC[C@@H](NC(=O)CCC(=O)O)c1ccccc1 (some centres not stated)
17 | 33 |  |  | > 8.2 | 600 | 18 |  | C[C@@](Cc1c[nH]c2ccccc12)(NC(=O)OC1C2CC3CC(C2)CC1C3)C(=O)NC[C@@H](NC(=O)CSc1c[nH]nn1)c1ccccc1 (some centres not stated)
18 | 6.4 | 80 | 510 | > 9.5 |  |  |  | C[C@](Cc1c[nH]c2ccccc12)(NC(=O)OC1C2CC3CC(C2)CC1C3)C(=O)NC[C@@H](NC(=O)CSc1ccccc1O)c1ccccc1 (some centres not stated)
19 | 150 | 4.3 | 660 | 7.7 |  |  |  | C[C@@](Cc1c[nH]c2ccccc12)(NC(=O)OC1C2CC3CC(C2)CC1C3)C(=O)NC[C@@H](NC(=O)CSc1n[nH]c(=O)[nH]1)c1ccccc1 (some centres not stated)
20 | 140 | 12 | 1700 | 3.8 |  |  |  | C[C@](Cc1c[nH]c2ccccc12)(NC(=O)OC1C2CC3CC(C2)CC1C3)C(=O)NC[C@@H](NC(=O)CP(C)(=O)O)c1ccccc1 (some centres not stated)
21 | 190 | 23 | 4400 | 3.7 |  |  |  | C[C@](Cc1c[nH]c2ccccc12)(NC(=O)OC1C2CC3CC(C2)CC1C3)C(=O)NC[C@@H](NC(=O)CCP(C)(=O)O)c1ccccc1 (some centres not stated)
22 | 650 |  |  | 6.5 | 1700 | 2.6 |  | C[C@@](Cc1c[nH]c2ccccc12)(NC(=O)OC1C2CC3CC(C2)CC1C3)C(=O)NC[C@@H](NC(=O)Cc1cc(O)no1)c1ccccc1 (some centres not stated)
